Ins promoter up: MIN6 insulin promoter up-regulation | MIN6 insulin promoter-GFP reporter, high-content imaging; stronger effect = higher value | z-score at 5 µM | hit rate 0.3% among 190,000 | AID 1625;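 active = z-score above 3 at 5 µM with at least 500 cells counted in the well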
bCat nuc transl: beta-catenin nuclear translocation modulation; HeLa beta-catenin nuclear translocation, immunofluorescence imaging; nuclear translocation activity, % at 5 µM; hit rate 0.3% among 190,000; AID 1665;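 active = nuclear translocation activity above 50% at 5 µM, with a well cell count of 50 or more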;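 also: per-cell ratio of nuclear to cytoplasmic median beta-catenin stain intensity; plate controls were DMSO negative control for no effect and GSK-3 inhibitor IX positive control for full effect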
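Read-out: Nuclear/cytoplasmic beta-catenin signal ratio, % activation | Assay system: Human HeLa cell line | Times: 24 h compound exposure at 37°C, 5% CO2 | Signal: Fluorescence imaging of beta-catenin antibody stain plus DAPI | Dosing: 5 µM primary, 0.02–20 µM confirmation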
MT stabilize HCS: microtubule stabilizers in HeLa cells | HeLa tubulin immunostaining HCS, 24 h; share of cells brighter than vehicle mean+2SD | % tubulin-high responders, % at 10 µM | hit rate 0.83% among 200,000 | AID 2205;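 active = plate Z-score above 3 for both tubulin-high and condensed-nucleus cell shares, with cell loss under 80%, at 10 µM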;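 also: anti alpha tubulin signal scored within the nucleus-defined area of each cell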
Autophagy HCS: alters autophagy in cells | MEF GFP-LC3 puncta imaging; test concentration mostly 10 µM | calls only at 10 µM (by protocol) | hit rate 0.98% among 190,000;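 active = percentage of spot-positive cells more than 3 SD above its plate mean, without a fluorescence outlier flag or 80% toxicity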;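 also: spot-positive cell cutoff set from DMSO-treated cells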
* marks the source's active call; other numbers are inactive results; i = inactive; ? = inconclusive; / = no result shown; + = active, no number. An excerpt weighted towards active compounds, which were near 1.9% of everything screened.

SMILES | Ins promoter up | bCat nuc transl | MT stabilize HCS | Autophagy HCS
COc1ccc(N=Nc2nc3ccc(Br)cc3n2C)cc1 | 0.3 | 0.4 | 1.3 | i
CCc1ccc(N(C(=O)c2snc(C(N)=O)c2N)C(C(=O)NCCC(C)C)c2c[nH]c3ccccc23)cc1 (stereo not drawn) | -0.77 | 0.9 | 3.3 | i
C=CCN1CC(O)=C(c2ccccc2)C1=N | 0.72 | 4.7 | 34.2* | i
CNc1ccc(Br)cc(C(=O)/C=C/c2ccc(Cl)cc2Cl)c1=O | 0.28 | 0.8 | 9.3* | i
N=c1n(CCN2CCCCC2)c2ccccc2n1CC(O)c1ccc(Cl)c(Cl)c1 (stereo not drawn) | -1.61 | 3.5 | 6.0 | +
Cn1c2c(c(=O)n(C)c1=O)[C@@]1(C(=O)Nc3ccccc31)C(C#N)=C(N)O2 | 0.63 | -2.5 | 3.0 | ?
CC(=O)CCc1ccc(OCCCCN2CCC(Cc3ccccc3)CC2)cc1 | -0.67 | -0.3 | 3.5 | +
Brc1ccc(C2=Nn3c(nnc3-c3n[nH]c4c3CCC4)SC2)cc1 | -0.53 | 146.3* | 34.0* | i
CN(CCOc1ccccc1)CC(=O)Nc1ccc(Cl)cc1[N+](=O)[O-] | -0.51 | 1.8 | 6.2 | i
CCN(CC)CCN(C)c1ccc(N2C(=O)C3CC=CCC3C2=O)cc1[N+](=O)[O-] (stereo not drawn) | -0.1 | -0.7 | 3.6 | +
CCOC(=O)c1c(CN2CCN(c3ccccc3)CC2)oc2ccc(O)cc12 | 1.18 | 3.0 | 12.6* | i
COc1ccc(CN2C(=O)c3ccccc3C2C(=O)NCc2cccnc2)c(OC)c1 (stereo not drawn) | -0.11 | -4.5 | 3.8 | +
CNC(=O)/C(C#N)=C/c1c(N2CC(C)OC(C)C2)nc2ccccn2c1=O (stereo not drawn) | 0.09 | -3.6 | 2.0 | i
Cc1ccc(CNC(=O)Cc2ccc(-n3cccc3)cc2)cc1 | -0.29 | -2.5 | 10.2 | i
CC1(C)COC(/C=C/c2ccc([N+](=O)[O-])cc2)=N1 | ? | 31.5 | 17.6* | i
COc1ccc(C(=O)c2ccc(N(C)C)cc2)c(OC)c1 | 0 | 95.5* | 24.4 | i
Nc1c(C(=O)NC2CCCC2)sc2nc(-c3cccs3)ccc12 | 3.89* | / | 4.4 | i
COc1cc(C2Nc3ccc4ncccc4c3C3=C2C(=O)CC(C)(C)C3)cc(OC)c1O (stereo not drawn) | -0.08 | -5.0 | 3.1 | i
COc1cccc(CNC(=O)C2=C(C)C(=O)OC23CCC(C)CC3)c1 (stereo not drawn) | 0.31 | -0.6 | 3.0 | i
CN(C)c1ccc(C(=O)c2ccccc2C(=O)O)cc1[N+](=O)[O-] | 0.31 | -1.1 | 2.8 | i
O=[N+]([O-])c1cc(-c2cnc3ccccc3n2)ccc1Oc1ccc(Cl)cc1 | 0.37 | -1.3 | 5.7 | +
COc1ccc(NC(=O)c2c(Cl)n(C)c3ccccc23)cc1 | 0.67 | 2.6 | 48.8* | i
CN1CCN(C(=O)C2CCC(CNS(=O)(=O)c3cccc4cccnc34)CC2)CC1 (stereo not drawn) | -0.48 | / | 2.3 | i
O=C1CC(c2cc(F)ccc2F)c2cc3c(cc2N1)CCC3 (stereo not drawn) | 2.11 | -1.0 | 14.4* | i
C=C(C(=O)O)C1CCC2(C)CCCC(C)(O)C2C1 (stereo not drawn) | 0.31 | -0.8 | / | /
SMILES | Ins promoter up | bCat nuc transl | MT stabilize HCS | Autophagy HCS
COc1ccc(-c2nn(-c3ccccc3)cc2/C=C(/C#N)C(N)=O)cc1[N+](=O)[O-] | -0.89 | 1.0 | 3.3 | i
COC(=O)NC(=S)Nc1ccc(Oc2ccc(Cl)cc2)c(Cl)c1 | 0.27 | 2.6 | 1.3 | i
O=C(C[n+]1cc(-c2ccccc2)n2c1CCCCC2)c1ccc(Cl)cc1 | -0.36 | 0.0 | 5.0 | i
CC1CC(C)(C)NC(=S)N1CCCC(=O)Nc1ccc2c(c1)OCCO2 (stereo not drawn) | 0.24 | 1.9 | 5.2 | i
COc1cc(N2CCCC2)c(OC)cc1/C=C(/C#N)c1cccc(F)c1 | / | 4.8 | 9.3 | +
C=CCOc1c(Cl)cc(C2NC(=O)NC(C)=C2C(=O)OC)cc1Cl (stereo not drawn) | 0.16 | -0.1 | 22.9* | i
COc1ccc2c(c1)c1nc3ccccc3nc1n2CC(=O)OC(C)C | / | / | 2.0 | +
CC(CSc1nnnn1-c1ccccc1)Cn1c(N2CCCC2)nc2c1c(=O)[nH]c(=O)n2C (stereo not drawn) | -0.29 | -2.2 | 2.6 | +
CCC(=O)OCC(=O)c1c(N)n(Cc2ccccc2)c(=O)n(C)c1=O | 3.29* | -2.7 | 1.4 | i
COc1nnc(-c2ccccc2)s1 | 0.36 | / | 1.6 | i
CC(NC(=O)C1(C)CC1(Br)Br)C(C)(C)C (stereo not drawn) | / | / | 3.4 | i
Cn1cccc1Cc1nnc(SCC(=O)Nc2ccc(F)cc2)n1-c1ccc(F)cc1 | 1.35 | 0.8 | 5.4 | /
CSc1ccccc1C(=O)N1CCN(c2cccc(Cl)c2)CC1 | 0.14 | 40.1 | 20.8* | i
N#CC1=C2SCC(O)(c3ccccc3)N2C(=O)CC1c1ccccc1F (stereo not drawn) | -0.02 | / | 47.3* | i
O=C1C(Nc2ccc(O)cc2)=C/C(=N/S(=O)(=O)c2cccs2)c2ccccc21 | -4.36 | 0.4 | 4.7 | +
COc1ccc(N/C(N)=N/c2nc(CSc3nnc(C)s3)cc(=O)[nH]2)cc1 | / | -1.0 | 4.4 | i
NS(=O)(=O)c1ccc(NC=C2C(=O)OC3(CCCCC3)OC2=O)cc1 | 3.78* | / | 4.7 | i
Cc1ccccc1C1C2=C(Nc3[nH]n(-c4ccccc4)c(=O)c31)c1ccccc1C2=O (stereo not drawn) | -0.08 | 3.1 | 2.8 | i
CC(OC(=O)c1cc(S(=O)(=O)N(C)c2ccccc2)ccc1Cl)C(=O)Nc1ccc2c(c1)OCCO2 (stereo not drawn) | -0.15 | -0.2 | 1.9 | i
CCOC(=O)N/N=C/c1cc(C)n(-c2cccc3ccccc23)c1C | -0.33 | 9.1 | 20.8* | i
COCCNC(=O)Cc1ccc(F)cc1 | 3.03* | -1.5 | 6.6 | i
CCCCNc1ncnc2c1cnn2-c1ccccc1 | / | 77.1* | 31.9* | i
COCCn1c(-c2ccccc2Cl)nc2c(c(=O)c3ccccc3n2C)c1=O | -0.59 | -1.5 | 3.8 | i
CNc1ccc(Br)cc(C(=O)/C=C/c2ccc(OC)cc2OC)c1=O | 0.38 | -3.6 | 4.4 | i
CC1CCC(C(C)C)C(OC(=O)C[n+]2cc(-c3ccc(Cl)cc3)n3c2CCCCC3)C1 (stereo not drawn) | -4.3 | -0.9 | 5.8 | +
SMILES | Ins promoter up | bCat nuc transl | MT stabilize HCS | Autophagy HCS
COc1ccc(NC(=O)/C(C#N)=C\c2ccc(N3CCOCC3)o2)cc1 | / | 1.7 | 2.2 | i
COCc1cc(=O)[nH]c(Nc2nc3ccc(C)cc3o2)n1 | -0.34 | 0.9 | 3.8 | +
Cn1cccc1C1Nc2ccccc2NC2=C1C(=O)CC(C)(C)C2 (stereo not drawn) | -0.94 | -4.2 | 0.7 | i
Cn1cc(/C=N/NC(=O)c2cccc([N+](=O)[O-])c2)c2ccccc21 | -0.18 | / | 1.9 | i
CCc1cc2c(CN3CCN(CCO)CC3)cc(=O)oc2cc1O | 3.59* | -1.0 | 1.9 | i
CCOC(=O)c1ccc(NC(=O)CSC(=S)N2CCOCC2)cc1 | -0.17 | 0.2 | 2.5 | +
CCc1ccc(NC(=O)/C(C#N)=C/c2cc3ccc(C)cc3nc2N2CCOCC2)cc1 | 0.55 | / | 3.3 | +
COc1ccccc1-c1c(C#N)c(N)nc2c1CCc1ccccc1-2 | 0.38 | / | 25.7 | i
COc1ccc(Cn2c(C3CC3)nc3ccc(NC(=O)c4ccco4)cc3c2=O)cc1 | / | -0.8 | 13.2* | i

Bioassay records: PubChem, several laboratories
